Values after ≈ are worked out from the molar mass of the structure shown. Structures can show the parent of a compound that is named as a salt. Active and inactive are the calls of the source. No cut-off for these calls is given here. Bridge positions count the residues as written; N and C are the ends. Square brackets hold non-standard residues; d marks the D form. Peptide text beside a SMILES is read from it. * marks the point of attachment. X1 = CC[C@H](C)CCCCC(=O)*; Dab = NCC[C@H](N)C(=O)O
Experiments:
Klebsiella pneumoniae [1] = assay: Antibacterial activity against Klebsiella pneumoniae ATCC 700603 using cyrene as solvent by broth microdilution method; assay type: functional
Klebsiella pneumoniae [2] = assay: Antibacterial activity against Klebsiella pneumoniae ATCC 700603 using DMSO as solvent by broth microdilution method; assay type: functional
Acinetobacter baumannii [3] = assay: Antibacterial activity against Acinetobacter baumannii ATCC 19606 using cyrene as solvent by broth microdilution method; assay type: functional; settings: ATCC 19606 = CIP 70.34 = JCM 6841
Acinetobacter baumannii [4] = assay: Antibacterial activity against Acinetobacter baumannii ATCC 19606 using DMSO as solvent by broth microdilution method; assay type: functional; settings: ATCC 19606 = CIP 70.34 = JCM 6841
Pseudomonas aeruginosa [5] = assay: Antibacterial activity against Pseudomonas aeruginosa ATCC 27893 using cyrene as solvent by broth microdilution method; assay type: functional
Pseudomonas aeruginosa [6] = assay: Antibacterial activity against Pseudomonas aeruginosa ATCC 27893 using DMSO as solvent by broth microdilution method; assay type: functional
Escherichia coli [7] = assay: Antibacterial activity against Escherichia coli ATCC 25922 using cyrene as solvent by broth microdilution method; assay type: functional
Escherichia coli [8] = assay: Antibacterial activity against Escherichia coli ATCC 25922 using DMSO as solvent by broth microdilution method; assay type: functional
Enterococcus faecalis [9] = assay: microbe, parasite or virus in culture; assay type: functional; settings: ATCC 51299
Staphylococcus aureus [10] = assay: microbe, parasite or virus in culture; assay type: functional; settings: ATCC 43300
Staphylococcus aureus [11] = assay: microbe, parasite or virus in culture; assay type: functional; settings: ATCC 43300; remark: listed apart in the source
Enterococcus faecalis [12] = assay: microbe, parasite or virus in culture; assay type: functional; settings: ATCC 51299; remark: listed apart in the source
Klebsiella pneumoniae [13] = settings: 700603
Klebsiella pneumoniae [14] = settings: 700603; remark: listed apart in the source
Acinetobacter baumannii [15] = settings: ATCC 19606 = CIP 70.34 = JCM 6841
Acinetobacter baumannii [16] = settings: ATCC 19606 = CIP 70.34 = JCM 6841; remark: listed apart in the source
Pseudomonas aeruginosa [17] = settings: ATCC 27893
Pseudomonas aeruginosa [18] = settings: ATCC 27893; remark: listed apart in the source
Escherichia coli [19] = settings: ATCC 25922
Escherichia coli [20] = settings: ATCC 25922; remark: listed apart in the source
Enterococcus faecalis [21] = settings: ATCC 51299
Enterococcus faecalis [22] = settings: ATCC 51299; remark: listed apart in the source
Staphylococcus aureus [23] = settings: ATCC 43300
Staphylococcus aureus [24] = settings: ATCC 43300; remark: listed apart in the source
Klebsiella pneumoniae [25] = assay: Antibacterial activity against Klebsiella pneumoniae ATCC 700603 by broth microdilution method; assay type: functional
Method in brief: (§1)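 Antibiotics were dissolved as stock solutions in either DMSO or Cyrene™, neat or mixed with water, at 5–10 mM (stock). Each drug was tested in parallel with both vehicles. Growth inhibition was read as MIC80 […]. NA means no activity at the highest concentration tested.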

Pseudomonas aeruginosa [26] = assay: Antibacterial activity against Pseudomonas aeruginosa […] by broth microdilution method; assay type: functional; method in brief: as §1
Acinetobacter baumannii [27] = assay: Antibacterial activity against Acinetobacter baumannii ATCC 19606 by broth microdilution method; assay type: functional, ATCC 19606 = CIP 70.34 = JCM 6841; method in brief: as §1
Escherichia coli [28] = assay: Antibacterial activity against Escherichia coli ATCC 25922 by broth microdilution method; assay type: functional; method in brief: as §1
Enterococcus faecalis [29] = assay: Antibacterial activity against Enterococcus faecalis ATCC 51299 by broth microdilution method; assay type: functional; method in brief: as §1
Staphylococcus aureus [30] = assay: Antibacterial activity against Staphylococcus aureus ATCC 43300 by broth microdilution method; assay type: functional; method in brief: as §1

C[C@H]1COc2c(N3CCN(C)CC3)c(F)cc3c(=O)c(C(=O)O)cn1c23 [LEVOFLOXACIN]
MIC80 (Klebsiella pneumoniae [1]): 0.78 µM (≈ 0.282 µg/mL) | MIC80 (Klebsiella pneumoniae [2]): 0.78 µM (≈ 0.282 µg/mL) | MIC80 (Acinetobacter baumannii [3]): 0.39 µM (≈ 0.141 µg/mL) | MIC80 (Acinetobacter baumannii [4]): 0.39 µM (≈ 0.141 µg/mL) | MIC80 (Pseudomonas aeruginosa [5]): 1.6 µM (≈ 0.578 µg/mL) | MIC80 (Pseudomonas aeruginosa [6]): 1.6 µM (≈ 0.578 µg/mL) | MIC80 (Escherichia coli [7]): 0.019 µM (≈ 0.00687 µg/mL) | MIC80 (Escherichia coli [8]): 0.019 µM (≈ 0.00687 µg/mL) | MIC80 (Enterococcus faecalis [9]): 0.19 µM (≈ 0.0687 µg/mL) | MIC80 (Staphylococcus aureus [10]): 0.78 µM (≈ 0.282 µg/mL) | MIC80 (Staphylococcus aureus [11]): 0.78 µM (≈ 0.282 µg/mL) | MIC80 (Enterococcus faecalis [12]): 0.39 µM (≈ 0.141 µg/mL)

O=C(O)c1cn(C2CC2)c2cc(N3CCNCC3)c(F)cc2c1=O [CIPROFLOXACIN HYDROCHLORIDE]
MIC80 (Klebsiella pneumoniae [1]): 0.39 µM | MIC80 (Klebsiella pneumoniae [2]): 0.39 µM | MIC80 (Acinetobacter baumannii [3]): 1.6 µM | MIC80 (Acinetobacter baumannii [4]): 1.6 µM | MIC80 (Pseudomonas aeruginosa [5]): 0.39 µM | MIC80 (Pseudomonas aeruginosa [6]): 0.39 µM | MIC80 (Enterococcus faecalis [9]): 0.39 µM | MIC80 (Staphylococcus aureus [10]): 1.6 µM | MIC80 (Staphylococcus aureus [11]): 1.6 µM | MIC80 (Enterococcus faecalis [12]): 0.39 µM

CC1(C)S[C@@H]2[C@H](NC(=O)Cc3ccccc3)C(=O)N2[C@H]1C(=O)O [PENICILLIN G SODIUM]
MIC80 (Staphylococcus aureus [10]): 34 µM | MIC80 (Staphylococcus aureus [11]): 34 µM | MIC80 (Klebsiella pneumoniae [13]): inactive | MIC80 (Klebsiella pneumoniae [14]): inactive | MIC80 (Acinetobacter baumannii [15]): inactive | MIC80 (Acinetobacter baumannii [16]): inactive | MIC80 (Pseudomonas aeruginosa [17]): inactive | MIC80 (Pseudomonas aeruginosa [18]): inactive | MIC80 (Escherichia coli [19]): inactive | MIC80 (Escherichia coli [20]): inactive | MIC80 (Enterococcus faecalis [21]): inactive | MIC80 (Enterococcus faecalis [22]): inactive

NC[C@H]1O[C@H](O[C@H]2[C@H](O)[C@@H](O[C@H]3O[C@H](CO)[C@@H](O)[C@H](N)[C@H]3O)[C@H](N)C[C@@H]2N)[C@H](N)C[C@@H]1O [TOBRAMYCIN]
MIC80 (Klebsiella pneumoniae [1]): 13 µM (≈ 6.08 µg/mL) | MIC80 (Klebsiella pneumoniae [2]): 13 µM (≈ 6.08 µg/mL) | MIC80 (Acinetobacter baumannii [3]): 3.1 µM (≈ 1.45 µg/mL) | MIC80 (Acinetobacter baumannii [4]): 3.1 µM (≈ 1.45 µg/mL) | MIC80 (Pseudomonas aeruginosa [5]): 1.6 µM (≈ 0.748 µg/mL) | MIC80 (Pseudomonas aeruginosa [6]): 1.6 µM (≈ 0.748 µg/mL) | MIC80 (Escherichia coli [7]): 0.78 µM (≈ 0.365 µg/mL) | MIC80 (Escherichia coli [8]): 0.78 µM (≈ 0.365 µg/mL) | MIC80 (Enterococcus faecalis [21]): inactive | MIC80 (Staphylococcus aureus [23]): inactive | MIC80 (Staphylococcus aureus [24]): inactive | MIC80 (Enterococcus faecalis [22]): inactive

C[S+](C)[O-] [DIMETHYL SULFOXIDE]
MIC80 (Klebsiella pneumoniae [25]): 16 %v/v | MIC80 (Pseudomonas aeruginosa [26]): 16 %v/v | MIC80 (Acinetobacter baumannii [27]): 16 %v/v | MIC80 (Escherichia coli [28]): 10 %v/v | MIC80 (Enterococcus faecalis [29]): 8 %v/v | MIC80 (Staphylococcus aureus [30]): 16 %v/v

O=C1CC[C@H]2CO[C@@H]1O2
MIC80 (Klebsiella pneumoniae [25]): 8 %v/v | MIC80 (Pseudomonas aeruginosa [26]): 8 %v/v | MIC80 (Acinetobacter baumannii [27]): 8 %v/v | MIC80 (Escherichia coli [28]): 5 %v/v | MIC80 (Enterococcus faecalis [29]): 4 %v/v | MIC80 (Staphylococcus aureus [30]): 8 %v/v

CC[C@H](C)CCCCC(=O)N[C@@H](CCN)C(=O)N[C@H](C(=O)N[C@@H](CCN)C(=O)N[C@H]1CCNC(=O)[C@H]([C@@H](C)O)NC(=O)[C@H](CCN)NC(=O)[C@H](CCN)NC(=O)[C@H](CC(C)C)NC(=O)[C@@H](Cc2ccccc2)NC(=O)[C@H](CCN)NC1=O)[C@@H](C)O (X1-[Dab]T[Dab][Dab][Dab][dF]L[Dab][Dab]T; lactam 4-C)
MIC80 (Klebsiella pneumoniae [1]): 1.6 µM (≈ 1.93 µg/mL) | MIC80 (Klebsiella pneumoniae [2]): 1.6 µM (≈ 1.93 µg/mL) | MIC80 (Acinetobacter baumannii [3]): 1.6 µM (≈ 1.93 µg/mL) | MIC80 (Acinetobacter baumannii [4]): 1.6 µM (≈ 1.93 µg/mL) | MIC80 (Pseudomonas aeruginosa [5]): 3.1 µM (≈ 3.73 µg/mL) | MIC80 (Pseudomonas aeruginosa [6]): 3.1 µM (≈ 3.73 µg/mL) | MIC80 (Escherichia coli [7]): 1.6 µM (≈ 1.93 µg/mL) | MIC80 (Escherichia coli [8]): 1.6 µM (≈ 1.93 µg/mL) | MIC80 (Enterococcus faecalis [21]): inactive | MIC80 (Staphylococcus aureus [23]): inactive | MIC80 (Staphylococcus aureus [24]): inactive | MIC80 (Enterococcus faecalis [22]): inactive

CN(C)[C@@H]1C(O)=C(C(N)=O)C(=O)[C@@]2(O)C(O)=C3C(=O)c4c(O)cccc4[C@@](C)(O)[C@H]3C[C@@H]12 [TETRACYCLINE]
MIC80 (Acinetobacter baumannii [3]): 12.5 µM (≈ 5.56 µg/mL) | MIC80 (Acinetobacter baumannii [4]): 25 µM (≈ 11.1 µg/mL) | MIC80 (Pseudomonas aeruginosa [5]): 25 µM (≈ 11.1 µg/mL) | MIC80 (Pseudomonas aeruginosa [6]): 25 µM (≈ 11.1 µg/mL) | MIC80 (Escherichia coli [7]): 3.13 µM (≈ 1.39 µg/mL) | MIC80 (Escherichia coli [8]): 3.13 µM (≈ 1.39 µg/mL) | MIC80 (Staphylococcus aureus [10]): 0.78 µM (≈ 0.347 µg/mL) | MIC80 (Staphylococcus aureus [11]): 0.78 µM (≈ 0.347 µg/mL) | MIC80 (Klebsiella pneumoniae [13]): inactive | MIC80 (Klebsiella pneumoniae [14]): inactive | MIC80 (Enterococcus faecalis [21]): inactive | MIC80 (Enterococcus faecalis [22]): inactive

CN[C@H](CC(C)C)C(=O)N[C@H]1C(=O)N[C@@H](CC(N)=O)C(=O)N[C@H]2C(=O)N[C@H]3C(=O)N[C@H](C(=O)N[C@H](C(=O)O)c4cc(O)cc(O)c4-c4cc3ccc4O)[C@H](O)c3ccc(c(Cl)c3)Oc3cc2cc(c3O[C@@H]2O[C@H](CO)[C@@H](O)[C@H](O)[C@H]2O[C@H]2C[C@](C)(N)[C@H](O)[C@H](C)O2)Oc2ccc(cc2Cl)[C@H]1O [VANCOMYCIN HYDROCHLORIDE]
MIC80 (Enterococcus faecalis [9]): 13 µM | MIC80 (Staphylococcus aureus [10]): 0.39 µM | MIC80 (Staphylococcus aureus [11]): 0.39 µM | MIC80 (Enterococcus faecalis [12]): 13 µM | MIC80 (Klebsiella pneumoniae [13]): inactive | MIC80 (Klebsiella pneumoniae [14]): inactive | MIC80 (Acinetobacter baumannii [15]): inactive | MIC80 (Acinetobacter baumannii [16]): inactive | MIC80 (Pseudomonas aeruginosa [17]): inactive | MIC80 (Pseudomonas aeruginosa [18]): inactive | MIC80 (Escherichia coli [19]): inactive | MIC80 (Escherichia coli [20]): inactive

Reference: ChEMBL document CHEMBL4673173, “Cyrene(TM) is a green alternative to DMSO as a solvent for antibacterial drug discovery against ESKAPE pathogens” (RSC Med Chem, 2020)
